# Assay results taken from ChEMBL document CHEMBL4251567 (Eur J Med Chem, 2018).
# What was measured:
# [1] = biological target: Histone deacetylase 2 (Homo sapiens) (UniProt Q92769); assay: Inhibition of HDAC2 in human HeLa-S3 cell lysates assessed as remaining activity at 4 x 10^-6 M preincubated for 15 mins followed by HDAC-Glo substrate addition […] relative to control
# [2] = biological target: Histone deacetylase 3 (Homo sapiens) (UniProt O15379); assay: Inhibition of HDAC3 in human HeLa-S3 cell lysates assessed as remaining activity at 1.6 x 10^-5 M preincubated for 15 mins followed by HDAC-Glo substrate addition measured after 30 to 40 mins by […] relative to control
# Chain of Histone deacetylase 3 (Homo sapiens) (O15379 whole entry): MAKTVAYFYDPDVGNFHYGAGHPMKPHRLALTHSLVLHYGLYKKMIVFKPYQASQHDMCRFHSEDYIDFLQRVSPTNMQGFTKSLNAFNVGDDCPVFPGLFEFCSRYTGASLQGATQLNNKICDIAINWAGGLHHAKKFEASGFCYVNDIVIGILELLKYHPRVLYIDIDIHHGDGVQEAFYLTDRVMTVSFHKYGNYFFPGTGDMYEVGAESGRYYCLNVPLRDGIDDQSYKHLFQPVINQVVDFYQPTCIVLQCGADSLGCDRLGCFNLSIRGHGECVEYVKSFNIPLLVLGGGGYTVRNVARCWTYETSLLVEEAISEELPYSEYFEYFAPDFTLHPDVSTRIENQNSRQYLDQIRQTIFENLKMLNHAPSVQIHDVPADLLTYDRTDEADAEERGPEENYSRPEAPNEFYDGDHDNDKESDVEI
# Procedure, shortened: (§1)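 Antibody-capture (ELISA-type) assay: HDAC antibody coated in carbonate/bicarbonate buffer pH 9.4, wells blocked with 5% milk in TBST. HeLa-S3 lysate added at 1 mg/mL for HDAC3, 1 h at 4 °C, then washed. Inhibitor in DMSO preincubated 15 min at RT in HDAC-Glo buffer. HDAC-Glo reagent added, luminescence read after 30-40 min. Concentrations are final. Background = no-antibody well; activity given as % of DMSO control.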
# [3] = biological target: Histone deacetylase 3 (Homo sapiens) (UniProt O15379); assay: Inhibition of HDAC3 in human HeLa-S3 cell lysates assessed as remaining activity at 4 x 10^-6 M preincubated for 15 mins followed by HDAC-Glo substrate addition measured after 30 to 40 mins by fluorimetric method relative to control; procedure, shortened: as §1
# [4] = biological target: Histone deacetylase 3 (Homo sapiens) (UniProt O15379); assay: Inhibition of HDAC3 in human HeLa-S3 cell lysates assessed as remaining activity at […] preincubated for 15 mins followed by HDAC-Glo substrate addition measured after 30 to 40 mins by […] relative to control
# [5] = biological target: Histone deacetylase (Homo sapiens) (UniProt Q13547+O15379+Q9UBN7+Q92769+Q9UQL6+Q8WUI4+Q9BY41+Q96DB2+P56524+Q9UKV0+Q969S8); assay: Inhibition of HDAC in human HeLa-S3 cell lysates assessed as residual activity at 2.4 x 10^-5 M preincubated for 15 mins followed by HDAC-Glo substrate addition measured after 35 mins by […] relative to control; format: protein assay
# [6] = biological target: Histone deacetylase 2 (Homo sapiens) (UniProt Q92769); assay: Inhibition of HDAC2 in human HeLa-S3 cell lysates assessed as remaining activity at 8 x 10^-6 M preincubated for 15 mins followed by HDAC-Glo substrate addition measured after 30 to 40 mins by […] relative to control
# Procedure, shortened: (§2)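 Same antibody-capture format as the other class I isoforms. HeLa-S3 lysate added at 100 μg/mL for HDAC1 and HDAC2, 1 h at 4 °C, then washed. Inhibitor in DMSO preincubated 15 min at RT; HDAC-Glo reagent added and luminescence read after 30-40 min. Concentrations are final. Signal corrected against a well without antibody; activity expressed as % of DMSO control.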
# [7] = biological target: Histone deacetylase 2 (Homo sapiens) (UniProt Q92769); assay: Inhibition of HDAC2 in human HeLa-S3 cell lysates assessed as remaining activity at 1.6 x 10^-5 M preincubated for 15 mins followed by HDAC-Glo substrate addition measured after 30 to 40 mins by […] relative to control; procedure, shortened: as §2
# [8] = biological target: Histone deacetylase 3 (Homo sapiens) (UniProt O15379); assay: Inhibition of HDAC3 in human HeLa-S3 cell lysates assessed as remaining activity at 5 uM preincubated for 15 mins followed by HDAC-Glo substrate addition measured after 30 to 40 mins by […] relative to control; procedure, shortened: as §1
# [9] = biological target: T1, Protein deacetylase HDAC6 (Homo sapiens) (UniProt Q9UBN7); assay: Inhibition of HDAC6 in human HeLa-S3 cell lysates assessed as remaining activity at 5 uM preincubated for 15 mins followed by HDAC-Glo substrate addition measured after 30 to 40 mins by […] relative to control
# T1 sequence (whole entry): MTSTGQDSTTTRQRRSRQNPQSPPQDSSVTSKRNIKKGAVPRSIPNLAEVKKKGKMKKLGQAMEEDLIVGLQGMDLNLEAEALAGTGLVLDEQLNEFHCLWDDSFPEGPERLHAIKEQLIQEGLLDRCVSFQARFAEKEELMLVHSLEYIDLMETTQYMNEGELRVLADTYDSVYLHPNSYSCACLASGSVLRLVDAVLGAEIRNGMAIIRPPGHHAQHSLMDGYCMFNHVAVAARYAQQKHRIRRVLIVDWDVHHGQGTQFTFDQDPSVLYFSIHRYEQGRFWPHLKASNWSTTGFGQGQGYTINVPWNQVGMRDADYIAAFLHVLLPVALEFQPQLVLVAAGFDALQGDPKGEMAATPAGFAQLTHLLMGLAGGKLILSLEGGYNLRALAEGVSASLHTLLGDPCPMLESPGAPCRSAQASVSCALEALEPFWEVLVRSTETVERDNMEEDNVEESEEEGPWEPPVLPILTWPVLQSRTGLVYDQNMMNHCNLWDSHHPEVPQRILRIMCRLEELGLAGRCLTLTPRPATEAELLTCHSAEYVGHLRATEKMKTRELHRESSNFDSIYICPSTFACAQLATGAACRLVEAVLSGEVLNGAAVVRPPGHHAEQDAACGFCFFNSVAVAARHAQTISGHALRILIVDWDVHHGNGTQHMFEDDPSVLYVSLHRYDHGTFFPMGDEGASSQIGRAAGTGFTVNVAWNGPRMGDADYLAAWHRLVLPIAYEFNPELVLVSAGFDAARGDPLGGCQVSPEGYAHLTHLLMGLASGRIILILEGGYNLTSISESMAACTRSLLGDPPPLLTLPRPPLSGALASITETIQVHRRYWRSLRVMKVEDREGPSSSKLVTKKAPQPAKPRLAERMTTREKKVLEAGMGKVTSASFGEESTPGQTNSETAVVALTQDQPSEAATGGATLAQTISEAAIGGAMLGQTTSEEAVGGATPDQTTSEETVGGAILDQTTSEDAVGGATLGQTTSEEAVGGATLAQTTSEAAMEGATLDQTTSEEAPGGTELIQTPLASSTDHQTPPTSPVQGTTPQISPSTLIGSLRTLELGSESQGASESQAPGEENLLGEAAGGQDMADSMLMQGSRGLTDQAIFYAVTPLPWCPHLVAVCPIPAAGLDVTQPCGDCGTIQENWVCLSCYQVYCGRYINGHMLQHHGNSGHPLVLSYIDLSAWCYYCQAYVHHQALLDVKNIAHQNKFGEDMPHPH
# Procedure, shortened: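 HDAC6 captured on an anti-HDAC6 antibody-coated plate (2 μg/mL, pH 9.4 carbonate buffer, milk-blocked). HeLa-S3 lysate loaded at 1 mg/mL, 1 h at 4 °C, then washed. 15 min RT preincubation with inhibitor in DMSO; HDAC-Glo reagent added, luminescence read at 30-40 min. Concentrations are final. Background = no-antibody well; values are % activity versus DMSO control.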
# Chain of Histone deacetylase 2 (Homo sapiens) (Q92769 whole entry, canonical isoform): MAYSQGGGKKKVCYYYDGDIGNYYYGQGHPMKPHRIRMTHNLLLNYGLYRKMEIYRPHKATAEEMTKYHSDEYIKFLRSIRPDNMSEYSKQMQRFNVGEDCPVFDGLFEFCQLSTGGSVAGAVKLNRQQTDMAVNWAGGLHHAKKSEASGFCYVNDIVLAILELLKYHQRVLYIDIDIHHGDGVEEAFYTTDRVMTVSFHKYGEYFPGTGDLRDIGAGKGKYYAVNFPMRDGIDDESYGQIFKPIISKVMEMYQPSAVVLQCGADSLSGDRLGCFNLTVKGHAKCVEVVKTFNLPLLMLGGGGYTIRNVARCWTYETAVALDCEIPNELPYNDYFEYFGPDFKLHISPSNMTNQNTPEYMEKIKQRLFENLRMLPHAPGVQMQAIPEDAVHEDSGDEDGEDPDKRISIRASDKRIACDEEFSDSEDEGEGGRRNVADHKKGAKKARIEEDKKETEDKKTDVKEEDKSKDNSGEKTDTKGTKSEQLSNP
Activity [1] [%],Activity [2] [%],Activity [3] [%],Activity [4] [%],Activity [5] [%],Activity [6] [%],Activity [7] [%],Activity [8] [%],Activity [9] [%],SMILES
59,17,64,71,31,34,23,–,–,CCC(CCCC(=O)Nc1ccccc1)CCC(=O)NO (centres undefined)
–,–,–,–,–,–,–,90,2.9,O=C(CCC(CCCC(=O)Nc1ccccc1)Cc1ccccc1)NO (racemic)
